# Assay results reported in ChEMBL document CHEMBL4393724, “Betulin-1,4-quinone hybrids: Synthesis, anticancer activity and molecular docking study with NQO1 enzyme” (Eur J Med Chem, 2019).
# Calls of active or inactive are those of the source. No cut-off for these calls is given here.
# Assays:
# MCF7 [1] = test: Antiproliferative activity against human MCF7 cells assessed as reduction in cell viability incubated for 72 hrs by WST1 assay; assay type: functional, cell-based; conditions: Homo sapiens, MCF7, 72 h; read-out: IC50
# In short: (§1)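 Cells held at 37 °C under 5% CO2 and seeded at 5 × 10^4 cells/well in DMEM with 10% FCS plus streptomycin and penicillin. Compounds were dissolved in DMSO and exposed for 72 h. WST-1 formazan was read at 450 nm. IC50 was derived from the mean ± SD of at least three independent experiments run in triplicate. Cisplatin served as reference.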
# [2] = molecular target: NAD(P)H dehydrogenase [quinone] 1 (Homo sapiens) (UniProt P15559); test: Inhibition of NQO1 in human MCF7 cells assessed as increase in CDKN1A expression at 0.5 times of IC50 incubated for 24 hrs by RT-PCR; assay type: cell-based
# NAD(P)H dehydrogenase [quinone] 1 (Homo sapiens), sequence (P15559 whole entry): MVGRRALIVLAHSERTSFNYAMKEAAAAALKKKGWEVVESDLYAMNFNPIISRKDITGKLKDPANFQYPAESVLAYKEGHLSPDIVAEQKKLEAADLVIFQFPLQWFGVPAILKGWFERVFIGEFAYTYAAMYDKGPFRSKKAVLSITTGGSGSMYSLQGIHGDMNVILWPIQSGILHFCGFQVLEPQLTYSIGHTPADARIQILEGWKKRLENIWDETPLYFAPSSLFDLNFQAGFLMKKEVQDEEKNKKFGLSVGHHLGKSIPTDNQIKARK
# In short: (§2)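 Cultured cells were exposed for 24 h to compound at half its IC50. Transcription of H3, TP53, CDKN1A, BAX and BCL-2 was quantified by real-time RT-qPCR with SYBR Green as mRNA copy numbers and compared with untreated control. The BAX/BCL-2 ratio was calculated from the mRNA copies.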
# A549 [3] = test: Induction of apoptosis in human A549 cells assessed as increase in BAX/Bcl2 expression at 0.5 times of IC50 incubated for 24 hrs by RT-PCR; assay type: functional, cell-based; in short: as §2
# [4] = molecular target: NAD(P)H dehydrogenase [quinone] 1 (Homo sapiens) (UniProt P15559); test: Inhibition of NQO1 in human MCF7 cells assessed as increase in TP53 expression at 0.5 times of IC50 incubated for 24 hrs by RT-PCR; assay type: cell-based; in short: as §2
# [5] = molecular target: NAD(P)H dehydrogenase [quinone] 1 (Homo sapiens) (UniProt P15559); test: Inhibition of NQO1 in human C32 cells assessed as increase in CDKN1A expression at 0.5 times of IC50 incubated for 24 hrs by RT-PCR; assay type: cell-based; in short: as §2
# [6] = molecular target: NAD(P)H dehydrogenase [quinone] 1 (Homo sapiens) (UniProt P15559); test: Inhibition of NQO1 in human A549 cells assessed as increase in BAX expression at 0.5 times of IC50 incubated for 24 hrs by RT-PCR; assay type: cell-based; in short: as §2
# SNB-19 = test: Antiproliferative activity against human SNB19 cells assessed as reduction in cell viability incubated for 72 hrs by WST1 assay; assay type: functional, cell-based
# [7] = molecular target: NAD(P)H dehydrogenase [quinone] 1 (Homo sapiens) (UniProt P15559); test: Inhibition of NQO1 in human MCF7 cells assessed as decrease in histone H3 expression at 0.5 times of IC50 incubated for 24 hrs by RT-PCR; assay type: cell-based; in short: as §2
# [8] = molecular target: NAD(P)H dehydrogenase [quinone] 1 (Homo sapiens) (UniProt P15559); test: Inhibition of NQO1 in human MCF7 cells assessed as increase in BAX expression at 0.5 times of IC50 incubated for 24 hrs by RT-PCR; assay type: cell-based; in short: as §2
# C32 [9] = test: Antiproliferative activity against human C32 cells assessed as reduction in cell viability incubated for 72 hrs by WST1 assay; assay type: functional, cell-based; conditions: Homo sapiens, C32, 72 h; read-out: IC50; in short: as §1
# A549 [10] = test: Antiproliferative activity against human A549 cells assessed as reduction in cell viability incubated for 72 hrs by WST1 assay; assay type: functional, cell-based; conditions: Homo sapiens, A549, 72 h; read-out: IC50; in short: as §1
# [11] = molecular target: NAD(P)H dehydrogenase [quinone] 1 (Homo sapiens) (UniProt P15559); test: Inhibition of NQO1 in human C32 cells assessed as increase in BAX expression at 0.5 times of IC50 incubated for 24 hrs by RT-PCR; assay type: cell-based; in short: as §2
# [12] = molecular target: NAD(P)H dehydrogenase [quinone] 1 (Homo sapiens) (UniProt P15559); test: Inhibition of NQO1 in human A549 cells assessed as effect on Bcl2 expression at 0.5 times of IC50 incubated for 24 hrs by RT-PCR; assay type: cell-based; in short: as §2
# [13] = molecular target: NAD(P)H dehydrogenase [quinone] 1 (Homo sapiens) (UniProt P15559); test: Inhibition of NQO1 in human C32 cells assessed as effect on Bcl2 expression at 0.5 times of IC50 incubated for 24 hrs by RT-PCR; assay type: cell-based; in short: as §2
# [14] = molecular target: NAD(P)H dehydrogenase [quinone] 1 (Homo sapiens) (UniProt P15559); test: Inhibition of NQO1 in human C32 cells assessed as increase in TP53 expression at 0.5 times of IC50 incubated for 24 hrs by RT-PCR; assay type: cell-based; in short: as §2
# C32 [15] = test: Induction of apoptosis in human C32 cells assessed as increase in BAX/Bcl2 expression at 0.5 times of IC50 incubated for 24 hrs by RT-PCR relative to control; assay type: functional; in short: as §2
# MDA-MB-231 = test: Antiproliferative activity against human MDA-MB-231 cells assessed as reduction in cell viability incubated for 72 hrs by WST1 assay; assay type: functional, cell-based
# [16] = molecular target: NAD(P)H dehydrogenase [quinone] 1 (Homo sapiens) (UniProt P15559); test: Inhibition of NQO1 in human C32 cells assessed as decrease in histone H3 expression at 0.5 times of IC50 incubated for 24 hrs by RT-PCR; assay type: cell-based; in short: as §2
# T47D = test: Antiproliferative activity against human T47D cells assessed as reduction in cell viability incubated for 72 hrs by WST1 assay; assay type: functional, cell-based; conditions: Homo sapiens, T47D, 72 h; read-out: IC50
# COLO-829 = test: Antiproliferative activity against human COLO829 cells assessed as reduction in cell viability incubated for 72 hrs by WST1 assay; assay type: functional, cell-based; conditions: Homo sapiens, COLO-829, 72 h; read-out: IC50
# [17] = molecular target: NAD(P)H dehydrogenase [quinone] 1 (Homo sapiens) (UniProt P15559); test: Inhibition of NQO1 in human A549 cells assessed as increase in TP53 expression at 0.5 times of IC50 incubated for 24 hrs by RT-PCR; assay type: cell-based; in short: as §2
# [18] = molecular target: NAD(P)H dehydrogenase [quinone] 1 (Homo sapiens) (UniProt P15559); test: Inhibition of NQO1 in human MCF7 cells assessed as effect on Bcl2 expression at 0.5 times of IC50 incubated for 24 hrs by RT-PCR; assay type: cell-based; in short: as §2
# [19] = molecular target: NAD(P)H dehydrogenase [quinone] 1 (Homo sapiens) (UniProt P15559); test: Inhibition of NQO1 in human A549 cells assessed as decrease in of histone H3 expression at 0.5 times of IC50 incubated for 24 hrs by RT-PCR; assay type: cell-based; in short: as §2
# [20] = molecular target: NAD(P)H dehydrogenase [quinone] 1 (Homo sapiens) (UniProt P15559); test: Inhibition of NQO1 in human A549 cells assessed as increase in CDKN1A expression at 0.5 times of IC50 incubated for 24 hrs by RT-PCR; assay type: cell-based; in short: as §2
# MCF7 [21] = test: Induction of apoptosis in human MCF7 cells assessed as increase in BAX/Bcl2 expression at 0.5 times of IC50 incubated for 24 hrs by RT-PCR; assay type: functional, cell-based; in short: as §2
# [22] = molecular target: NAD(P)H dehydrogenase [quinone] 1 (Homo sapiens) (UniProt P15559); test: Inhibition of NQO1 in human A549 cells assessed as decrease in Bcl2 expression at 0.5 times of IC50 incubated for 24 hrs by RT-PCR; assay type: cell-based; in short: as §2
# [23] = molecular target: NAD(P)H dehydrogenase [quinone] 1 (Homo sapiens) (UniProt P15559); test: Inhibition of NQO1 in human C32 cells assessed as decrease in Bcl2 expression at 0.5 times of IC50 incubated for 24 hrs by RT-PCR; assay type: cell-based; in short: as §2
# [24] = Homo sapiens, SNB-19, 72 h, read-out: IC50
# [25] = Homo sapiens, MDA-MB-231, 72 h, read-out: IC50
IC50 (MCF7 [1]) [µM],Activity [2],Activity [4],Activity [5],Activity [6],Activity [7],Activity [8],IC50 (A549 [10]) [µM],Activity [11],Activity [14],Activity [16],IC50 (T47D) [µM],IC50 (COLO-829) [µM],Activity [17],Activity [18],Activity [19],Activity [20],SMILES,Activity (A549 [3]),IC50 (C32 [9]) [µM],Ratio (C32 [15]),other results
8.72,Active,Active,Active,Active,Active,Active,0.77,Active,Active,Active,12.3,0.13,Active,inactive,Active,Active,C=C(C)[C@@H]1CC[C@]2(COC(C)=O)CC[C@]3(C)[C@H](CC[C@@H]4[C@@]5(C)CC[C@H](OC6=C(Cl)C(=O)c7ccccc7C6=O)C(C)(C)[C@@H]5CC[C@]43C)[C@@H]12,Active,1.72,4 - 5,IC50 (SNB-19; [24]): 7.54 µM; Activity [12]: inactive; Activity [13]: inactive; IC50 (MDA-MB-231; mda-mb-231): Not Active; Activity (MCF7 [21]): Active
1.58,Active,Active,Active,Active,Active,Active,0.59,Active,Active,Active,11.3,4.68,Active,inactive,Active,Active,C=C(C)[C@@H]1CC[C@]2(COC(C)=O)CC[C@]3(C)[C@H](CC[C@@H]4[C@@]5(C)CC[C@H](OC6=C(Cl)C(=O)c7ccc(C)nc7C6=O)C(C)(C)[C@@H]5CC[C@]43C)[C@@H]12,Active,6.52,4 - 5,IC50 (SNB-19; snb-19): Not Active; Activity [22]: Active; IC50 (MDA-MB-231; [25]): 0.9 µM; Activity [23]: Active; Activity (MCF7 [21]): Active
14.2,Active,Active,Active,Active,Active,Active,0.45,Active,Active,Active,99.4,6.67,Active,inactive,Active,Active,C#CC(=O)OC[C@]12CC[C@@H](C(=C)C)[C@@H]1[C@H]1CC[C@@H]3[C@@]4(C)CC[C@H](OC5=C(Cl)C(=O)c6cccnc6C5=O)C(C)(C)[C@@H]4CC[C@@]3(C)[C@]1(C)CC2,Active,1.27,4 - 5,IC50 (SNB-19; [24]): 42 µM; Activity [12]: inactive; Activity [13]: inactive; IC50 (MDA-MB-231; [25]): 2.43 µM; Activity (MCF7 [21]): Active
